Measured values collected from several papers.
Each line is one published result; the experiments were not run side by side.
Target: Acetylcholinesterase (ACHE, Homo sapiens, UniProt P22303)
Effect on: enzyme activity
Action: inhibitor

Compound | test | IC50
Cc1ccc(NC(=O)CSc2nnc(COc3ccc4ccccc4c3)n2-c2ccccc2)c(C)c1 | Ellman | 0.697 µM
CC(C)c1cc2c(c(O)c1O)[C@@]13CCCC(C)(C)[C@@H]1C[C@@H]2OC3=O | – | 0.00081 µM
O=C(CSc1nnc(COc2ccc3ccccc3c2)n1-c1ccccc1)Nc1ccccc1 | Ellman | 1.87 µM
COc1cc(-c2nc3ccccc3s2)cc2c1OCC(=O)N2CC(=O)NCC(=O)O | Ellman | > 299 µM
O=c1cc(CSc2ccc(N=Cc3ccc(O)cc3)cc2)occ1O | Ellman | 5.06 µM
CCc1cccc(C)c1NC(=O)CSc1nnc(COc2ccc3ccccc3c2)n1-c1ccccc1 | Ellman | 1.42 µM
COc1cc(-c2nc3ccccc3s2)cc(NC(C)=O)c1OCC(=O)N[C@@H](C)C(=O)O | Ellman | > 289 µM
O=c1cc(CSc2ccc(N=Cc3ccccc3F)cc2)occ1O | Ellman | 4.1 µM
CCOc1cccc(NC(=O)CSc2nnc(COc3ccc4ccccc4c3)n2-c2ccccc2)c1 | Ellman | 1.15 µM
O=c1cc(CSc2ccc(N=Cc3ccc(Br)cc3)cc2)occ1O | Ellman | 0.57 µM
COc1cc(-c2nc3ccccc3s2)cc2c1OCC(=O)N2CC(=O)N[C@@H](CC(C)C)C(=O)O | Ellman | > 265 µM
O=c1cc(CSc2ccc(N=Cc3cccc(Br)c3)cc2)occ1O | Ellman | 5.58 µM
COc1cc(-c2nc3ccccc3s2)cc2c1OCC(=O)N2CC(=O)N[C@@H](Cc1ccccc1)C(=O)O | Ellman | > 247 µM
O=c1cc(CSc2ccc(N=Cc3cccc(O)c3)cc2)occ1O | Ellman | 3.64 µM
CC(C)c1cc2c(c(O)c1O)[C@@]13CCCC(C)(C)[C@@H]1[C@@H](O)[C@@H]2OC3=O | – | 0.00098 µM
